Converted amounts (≈) assume the structure as drawn.
What was measured:
[1] = target: T1, Nuclear receptor ROR-gamma (Homo sapiens, UniProt P51449); assay: Allosteric inhibition of recombinant His6-tagged RORgammat LBD (unknown origin) expressed in Escherichia coli BL21(DE3) assessed as inhibition of biotin-labelled SRC-1 peptide recruitment preincubated for 15 mins followed by biotin-labelled SRC-1 peptide addition and measured after overnight incubation by TR-FRET assay
T1 sequence (P51449 whole entry): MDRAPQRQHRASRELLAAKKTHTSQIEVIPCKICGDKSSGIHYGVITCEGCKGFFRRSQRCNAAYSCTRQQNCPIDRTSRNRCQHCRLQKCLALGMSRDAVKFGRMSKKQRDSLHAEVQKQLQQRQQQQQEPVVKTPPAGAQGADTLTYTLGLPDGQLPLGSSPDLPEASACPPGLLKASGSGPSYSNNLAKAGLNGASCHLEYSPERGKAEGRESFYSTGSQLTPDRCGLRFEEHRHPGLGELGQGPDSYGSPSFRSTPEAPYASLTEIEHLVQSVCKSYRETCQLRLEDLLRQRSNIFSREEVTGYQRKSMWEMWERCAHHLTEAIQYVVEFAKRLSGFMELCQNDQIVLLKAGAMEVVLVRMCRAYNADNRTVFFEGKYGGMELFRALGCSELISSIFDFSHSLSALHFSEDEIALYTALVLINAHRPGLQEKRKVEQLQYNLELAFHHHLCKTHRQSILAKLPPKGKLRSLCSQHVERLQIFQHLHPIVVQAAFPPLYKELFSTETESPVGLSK

[2] = target: T1, Nuclear receptor ROR-gamma; assay: Allosteric inhibition of yeast GAL4 DNA domain-fused RORgammat LBD (97 to 518 residues) (unknown origin) expressed in HEK293T cells after 20 to 22 hrs by steady-glo luciferase assay; type: cell-based
[3] = target: T2, Peroxisome proliferator-activated receptor gamma (Homo sapiens, UniProt P37231); assay: Displacement of [3H]rosiglitazone from human recombinant PPARgamma LBD expressed in insect cells measured after 24 hrs by scintillation counting analysis
T2 sequence (P37231 whole entry): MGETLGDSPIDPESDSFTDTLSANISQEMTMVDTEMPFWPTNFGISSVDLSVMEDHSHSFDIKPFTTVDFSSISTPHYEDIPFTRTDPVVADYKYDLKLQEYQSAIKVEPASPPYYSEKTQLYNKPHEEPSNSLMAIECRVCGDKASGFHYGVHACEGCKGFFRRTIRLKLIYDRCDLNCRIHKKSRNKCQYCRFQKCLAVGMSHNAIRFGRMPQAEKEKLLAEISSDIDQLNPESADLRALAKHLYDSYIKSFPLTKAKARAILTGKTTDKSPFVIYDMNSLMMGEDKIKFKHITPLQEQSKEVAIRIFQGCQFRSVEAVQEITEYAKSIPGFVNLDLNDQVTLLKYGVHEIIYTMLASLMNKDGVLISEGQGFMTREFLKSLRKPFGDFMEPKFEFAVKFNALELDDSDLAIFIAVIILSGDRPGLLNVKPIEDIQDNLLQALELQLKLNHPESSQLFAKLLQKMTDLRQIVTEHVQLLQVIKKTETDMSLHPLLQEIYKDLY

[4] = target: T1, Nuclear receptor ROR-gamma; assay: Allosteric inhibition of RORgammaT in IL-1B/IL-23/IL-2/IL-6/T-Activator CD3/28 Dynabeads-stimulated human PBMC cells assessed as reduction in Th17 differentiation by measuring reduction in IL-17A level incubated for 4 days post-cell stimulation by ELISA
[5] = Clearance in Wistar Han rat at 0.5 mg/kg, iv or 1 mg/kg, po by LC-MS/MS analysis; type: ADME, organism-based; conditions: in vivo
[6] = Half life in Wistar Han rat at 0.5 mg/kg, iv or 1 mg/kg, po by LC-MS/MS analysis; type: ADME, organism-based; conditions: in vivo
[7] = Volume of distribution in Wistar Han rat at 0.5 mg/kg, iv or 1 mg/kg, po by LC-MS/MS analysis; type: ADME, organism-based; conditions: in vivo
[8] = Clearance in Beagle dog at 0.25 mg/kg, iv or 0.5 mg/kg, po by LC-MS/MS analysis; type: ADME, organism-based, Canis lupus familiaris; conditions: in vivo
[9] = Half life in Beagle dog at 0.25 mg/kg, iv or 0.5 mg/kg, po by LC-MS/MS analysis; type: ADME, organism-based, Canis lupus familiaris; conditions: in vivo
[10] = Volume of distribution in Beagle dog at 0.25 mg/kg, iv or 0.5 mg/kg, po by LC-MS/MS analysis; type: ADME, organism-based, Canis lupus familiaris; conditions: in vivo
[11] = Oral bioavailability in Wistar Han rat at 1 mg/kg by LC-MS/MS analysis; type: ADME, organism-based; conditions: in vivo
[12] = Oral bioavailability in Beagle dog at 0.5 mg/kg by LC-MS/MS analysis; type: ADME, organism-based, Canis lupus familiaris; conditions: in vivo
[13] = Protein binding in rat plasma; type: ADME, cell-free; conditions: read-out: PPB (converted)
[14] = Protein binding in dog plasma; type: ADME, cell-free, Canis lupus familiaris; conditions: read-out: PPB (converted)
[15] = Solubility of compound at pH 2; type: physicochemical; conditions: buffer
[16] = Solubility of compound at pH 7.4; type: physicochemical; conditions: buffer
[17] = Plasma concentration in C57BL/6 mouse at 1 mg/kg administered as single dose after 2 hrs; type: ADME, organism-based
Method in brief: (§1)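 Acute pharmacodynamic model: mice received single doses across a dose range, and in this study both plasma compound concentration and Bcl-xL expression in thymocytes were measured to follow RORγt inhibition.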

[18] = Plasma concentration in C57BL/6 mouse at 3 mg/kg administered as single dose after 2 hrs; type: ADME, organism-based; method in brief: as §1
[19] = Plasma concentration in C57BL/6 mouse at 10 mg/kg administered as single dose after 2 hrs; type: ADME, organism-based; method in brief: as §1
[20] = Plasma concentration in C57BL/6 mouse at 30 mg/kg administered as single dose after 2 hrs; type: ADME, organism-based; method in brief: as §1
[21] = Plasma concentration in C57BL/6 mouse at 100 mg/kg administered as single dose after 2 hrs; type: ADME, organism-based; method in brief: as §1
[22] = Unbound clearance in Wistar Han rat at 0.5 mg/kg, iv or 1 mg/kg, po by LC-MS/MS analysis; type: ADME, organism-based; conditions: in vivo
Mus musculus [23] = organism: Mus musculus; assay: animal or person; conditions: C57BL/6, 2 h, read-out: INH
Mus musculus [24] = organism: Mus musculus; assay: animal or person; conditions: C57BL/6, 2 h, read-out: INH; remark: listed apart in the source
Mus musculus [25] = organism: Mus musculus; assay: animal or person; conditions: C57BL/6, 2 h, read-out: INH; remark: listed apart in the source
Mus musculus [26] = organism: Mus musculus; assay: animal or person; conditions: C57BL/6, 2 h, read-out: INH; remark: listed apart in the source
Mus musculus [27] = organism: Mus musculus; assay: animal or person; conditions: C57BL/6, 2 h, read-out: INH; remark: listed apart in the source
Mus musculus [28] = organism: Mus musculus; assay: animal or person; conditions: C57BL/6, 2 h

| IC50 [1] | IC50 [2] | clearance [5] | half-life [6] | Vd [7] | clearance [8] | half-life [9] | Vd [10] | bioavailability [11] | bioavailability [12] | fraction unbound [13] | fraction unbound [14] | solubility [15] | solubility [16] | CL free [22] | Compound | other results |
| --- | --- | --- | --- | --- | --- | --- | --- | --- | --- | --- | --- | --- | --- | --- | --- | --- |
| 5 nM | 400 nM | – | – | – | – | – | – | – | – | – | – | – | – | – | O=C(O)c1ccc(-c2nn(C(=O)c3c(Cl)cccc3Cl)c3ccccc23)cc1 | – |
| 6 nM | 90 nM | 76 mL/min/kg | 0.4 h | 0.8 L/kg | 4.5 mL/min/kg | 1.4 h | 0.4 L/kg | 16% | 45% | 0.013 | 0.013 | < 2 µM | 147 µM (≈ 68.2 µg/mL) | 5846 mL/min/kg | O=C(O)c1ccc(-c2nn(C(=O)c3c(Cl)cccc3C(F)(F)F)c3cccnc23)c(F)c1 | IC50 [3]: 2000 nM; IC50 [4]: 33 nM; concentration at 2 h [17]: 0.18 µM; concentration at 2 h [18]: 0.73 µM; concentration at 2 h [19]: 4.1 µM; concentration at 2 h [20]: 51 µM; concentration at 2 h [21]: 254 µM; inhibition in vivo at 1 mg/kg (Mus musculus [23]): 17%; inhibition in vivo at 3 mg/kg (Mus musculus [24]): 50%; inhibition in vivo at 10 mg/kg (Mus musculus [25]): 69%; inhibition in vivo at 30 mg/kg (Mus musculus [26]): 85%; inhibition in vivo at 100 mg/kg (Mus musculus [27]): 74%; IC50 (Mus musculus [28]): 710 nM |
| – | – | 13 mL/min/kg | 3.7 h | 0.6 L/kg | 1.4 mL/min/kg | 3.1 h | 0.3 L/kg | 35% | 65% | 0.013 | 0.003 | 28 µM (≈ 12.8 µg/mL) | 153 µM (≈ 70.1 µg/mL) | 1000 mL/min/kg | O=C(O)[C@@H]1CCN(c2nn(C(=O)c3c(Cl)cccc3C3CC3)c3cccc(F)c23)C[C@H]1O | – |

From ChEMBL document CHEMBL4334546, “Discovery of N-(Indazol-3-yl)piperidine-4-carboxylic Acids as RORγt Allosteric Inhibitors for Autoimmune Diseases” (ACS Med Chem Lett, 2020)
